In the library only some 5.8% were active in any assay of this set; here they are far more common.
T cruzi growth – T. cruzi intracellular proliferation inhibitors, primary screen, cell-based, beta-gal Tulahuen parasites, NIH3T3 host, luminescence; T. cruzi beta-gal in NIH3T3, GalScreen luminescence, 90 h; inhibition, % at 8.34 µM; 77,000 tested, 5.9% active;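 active = mean inhibition above about 93%, with at least 55% of replicates each passing it, limit read from the data, passing the limit was not always enough; inconclusive = only one of those two conditions holds; inactive = neither condition holds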
Pf Dd2 inh – P. falciparum Dd2 growth inhibitors, primary screen, SYBR Green fluorescence, single dose replicates. 72 h; hits give low values. AID 1159554, 2015. activity change, % at 10 µM. 94,000 tested, 2.3% active; in the data active = activity change below about -80%; inconclusive = no clear call, values can overlap the other calls
GASC1 inh – inhibitors of GASC-1 (KDM4C) histone demethylase, primary screen, biochemical, single concentration HTS; GST-KDM4C 2-372, H3K9me3 peptide, LANCE TR-FRET; inhibition, % at 12.5 µM; 96,000 tested, 0.15% active;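 active = mean replicate inhibition above about 25%, with at least 55% of replicates also reaching it, limit read from the data, passing the limit was not always enough; inconclusive = only one of those two conditions met; inactive = neither condition met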
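Material: GST-tagged GASC-1 (JMJD2C) catalytic fragment, aa 2-372. Input: enzyme final amount 10 nM. Medium: HEPES buffer, pH 7.5, plus ascorbate. Reagent: H3K9me3 peptide substrate, Fe(II), 2-oxoglutarate. Doses: single dose. Times: reaction 30 min RT, detection step 1 h RT. Measured by: LANCE TR-FRET. Evaluation: Fall in 671/618 emission ratio as inhibition.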
IDH1 mut inh – inhibitors of IDH1 R132H reductase, primary screen, biochemical, plate reader, single point | diaphorase/resazurin fluorescence, 60 min | inhibition, % at 10 µM | 70,000 tested, 0.18% active; in the data active = inhibition above about 34%; inconclusive = no clear call, values can overlap the other calls; inactive = below about 11%;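 also: 0% = DMSO and 100% = no enzyme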
Target sequence (O75874 whole entry R132H): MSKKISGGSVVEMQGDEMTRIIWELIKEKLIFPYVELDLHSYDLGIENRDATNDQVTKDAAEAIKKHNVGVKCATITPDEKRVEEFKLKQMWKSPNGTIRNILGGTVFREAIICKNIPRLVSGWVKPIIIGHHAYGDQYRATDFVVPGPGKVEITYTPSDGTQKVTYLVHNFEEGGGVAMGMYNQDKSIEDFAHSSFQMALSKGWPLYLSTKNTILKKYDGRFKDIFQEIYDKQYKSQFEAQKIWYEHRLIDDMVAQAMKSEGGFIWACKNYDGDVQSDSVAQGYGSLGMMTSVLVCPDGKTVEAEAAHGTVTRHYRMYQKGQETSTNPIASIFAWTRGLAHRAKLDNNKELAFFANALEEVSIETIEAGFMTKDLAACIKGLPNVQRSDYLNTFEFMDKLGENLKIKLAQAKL
Active calls of the source: *; ? = inconclusive; / = no result given; ! = not active in a repeat.

SMILES	T cruzi growth	Pf Dd2 inh	GASC1 inh	IDH1 mut inh
CCc1nc2sc3c(c2c2nnc(SCC(=O)OC)n12)CCC3	/	/	/	1
COCCNC(=O)c1ccccc1-c1nc(-c2ccc(Cl)cc2)no1	/	/	/	0
Cc1ccccc1S(=O)(=O)N1[C@H](CO)[C@@H](c2ccc(C#CC3CCCCC3)cc2)[C@@H]1C#N	90	-83*	-3	/
[O-][NH2+]c1ccc(O)c2ncccc12	/	/	/	-3
Cc1cccc(S(=O)(=O)N2C[C@H](O)COC[C@@H]3O[C@@H](CC(=O)NCCCN4CCOCC4)CC[C@H]32)c1	29	-38	0	/
COc1ccc(S(=O)(=O)N(C)C[C@@H]2OCCCC[C@H](C)Oc3ccc(NC(=O)Nc4ccc(C(F)(F)F)cc4)cc3C(=O)N([C@H](C)CO)C[C@H]2C)cc1	79	-83*	/	/
C[C@@H]1CCCCO[C@@H](CN(C)C(=O)Nc2ccccc2)[C@H](C)CN([C@H](C)CO)C(=O)c2cc(NC(=O)Cc3ccccc3)ccc2O1	67	-38	0	2
O=C(Cc1ccncc1)NCC[C@H]1CC[C@H](NC(=O)C2CCCC2)[C@H](CO)O1	/	15	58*	71*
C[C@@H]1CN([C@H](C)CO)C(=O)c2c(c3ccccc3n2C)-c2ccccc2CO[C@H]1CN(C)C(=O)Cc1ccccc1	/	-22	/	/
COc1ccc(-c2ccccc2[C@H]2[C@@H](C#N)N(C(=O)NC(C)C)[C@H]2CO)cc1	/	-87*	0	/
C[C@H](NC(=O)N(C)C[C@H]1OCc2ccccc2-c2c(n(C)c3ccccc23)C(=O)N([C@@H](C)CO)C[C@@H]1C)c1ccccc1	91	-81*	-1	/
CO[C@H]1CN(C)C(=O)c2cc(NC(=O)Nc3ccccc3)ccc2OC[C@@H](C)N(C(=O)CC2CC2)C[C@@H]1C	14	-39	0	0
CCCN(C)C[C@H]1OCCCC[C@@H](C)Oc2ccc(NC(=O)Nc3ccc4c(c3)OCO4)cc2C(=O)N([C@H](C)CO)C[C@@H]1C	80	-86*	0	/
C[C@H]1CCCCO[C@H](CN(C)C(=O)Nc2ccc(C(F)(F)F)cc2)[C@@H](C)CN([C@@H](C)CO)C(=O)c2cc(NC(=O)Nc3ccc(F)cc3)ccc2O1	101	-80*	0	0
CC(C)NC(=O)N1[C@H](CO)[C@H](c2ccc(C#CC3CCCC3)cc2)[C@@H]1C#N	93	-40	-2	0
O=C(NCC[C@H]1CC[C@H](NC(=O)c2cccnc2)[C@H](CO)O1)Nc1ccc(F)cc1	21	-16	65*	94*
CO[C@H]1CN(C)C(=O)c2ccc(NC(=O)Cc3ccccc3)cc2OC[C@H](C)NC[C@@H]1C	/	5	0	/
C[C@@H]1CN([C@@H](C)CO)C(=O)c2c(c3ccccc3n2C)-c2ccccc2CO[C@@H]1CN(C)S(C)(=O)=O	40	-19	0	1
CC(=O)N(C)C[C@@H]1Oc2cc(Br)ccc2S(=O)(=O)N([C@@H](C)CO)C[C@@H]1C	11	-2	42*	19
C[C@H](CO)N1C[C@H](C)[C@@H](CN(C)S(=O)(=O)c2cccs2)OCCCC[C@H](C)Oc2ccc(NS(=O)(=O)c3ccc(Cl)cc3)cc2C1=O	102	-30	0	1
CCCC#Cc1ccc([C@@H]2[C@@H](C#N)N(C(=O)C3CCOCC3)[C@H]2CO)cc1	63	-23	-1	/
C[C@@H]1CN([C@H](C)CO)C(=O)c2cc(NC(=O)Nc3ccc(F)cc3)ccc2O[C@@H](C)CCCCO[C@@H]1CN(C)S(=O)(=O)c1cccs1	-47	-84*	-1	/
C[C@@H]1CCCCO[C@H](CN(C)Cc2ccc(C(=O)Nc3ccccc3N)cc2)[C@@H](C)CN([C@@H](C)CO)C(=O)c2cc(NS(=O)(=O)c3ccc(Cl)cc3)ccc2O1	81	-85*	-1	/
C[C@@H]1CN([C@H](C)CO)C(=O)c2cc(NC(=O)Nc3ccc(F)cc3)ccc2O[C@@H](C)CCCCO[C@H]1CN(C)Cc1ccc(C(F)(F)F)cc1	94	-82*	-2	/
C[C@@H]1CN([C@@H](C)CO)S(=O)(=O)c2ccc(-c3ccc(F)cc3)cc2O[C@H]1CN(C)CC1CC1	/	-25	/	0
SMILES	T cruzi growth	Pf Dd2 inh	GASC1 inh	IDH1 mut inh
NC(=O)CSc1ncn(-c2ccccc2)n1	/	/	/	0
C[C@@H]1CCCCO[C@H](CN(C)C(=O)NC2CCCCC2)[C@@H](C)CN([C@@H](C)CO)C(=O)c2cc(NC(=O)Nc3ccc(C(F)(F)F)cc3)ccc2O1	87	-83*	-1	-2
COc1ccc2c3c([nH]c2c1)[C@H](CO)N(S(=O)(=O)c1cn(C)cn1)CC31CCN(CC2CCCCC2)CC1	/	-85*	-1	/
C[C@@H]1CN([C@@H](C)CO)C(=O)c2cc(NC(=O)Nc3cccc4ccccc34)ccc2O[C@@H](C)CCCCO[C@@H]1CN(C)S(=O)(=O)c1cccs1	-8	-90*	0	1
O=C(Nc1ccc(I)cc1C(=O)NCc1ccco1)c1cccnc1	/	/	/	1
C[C@@H]1CCCCO[C@H](CN(C)CC2CC2)[C@H](C)CN([C@@H](C)CO)C(=O)c2cc(NC(=O)Nc3ccc(C(F)(F)F)cc3)ccc2O1	69	-80*	-2	/
CCC(=O)N1CC2(C1)CN(S(=O)(=O)c1ccccc1)[C@@H](CO)c1[nH]c3cc(OC)ccc3c12	/	-93*	-1	/
Cc1cc(C(=O)Nc2cccc3c2O[C@H](CN(C)Cc2ccc(C(=O)Nc4ccccc4N)cc2)[C@@H](C)CN([C@H](C)CO)C3=O)n(C)n1	98	-88*	17	/
C[C@@H]1CCCCO[C@H](CN(C)S(=O)(=O)c2ccc(F)cc2)[C@@H](C)CN([C@H](C)CO)C(=O)c2cc(NC(=O)Nc3ccc(F)cc3)ccc2O1	49	-31	-1	-1
OC[C@@H]1[C@@H](c2ccc(C#Cc3ccccc3)cc2)[C@H]2CN(Cc3cncnc3)CCCCN12	70	-32	-1	/
c1ccc2c(c1)n(CCN1CCOCC1)c1nc(C34CC5CC(CC(C5)C3)C4)cn21	/	/	/	0
C[C@H]1CN([C@@H](C)CO)S(=O)(=O)c2ccc(C#Cc3ccccc3)cc2O[C@H]1CN(C)C(=O)Nc1ccccc1	3	-35	0	0

Assay outcomes deposited in PubChem by Broad Institute.
